Activity calls are given as the source filed them. The calls are words filed in the database; no cut-off is given here.
Tests used:
[1] = molecular target: T1, Vitamin D3 receptor (Rattus norvegicus) (UniProt P13053); assay: Ratio of 1alpha,25-dihydroxyvitamin D3 ED50 to compound ED50 for VDR-mediated 24-hydroxylase gene expression in rat ROS 17/2.8 cells after 16 hrs by luciferase reprter assay; type: cell-based
T1 sequence (whole entry): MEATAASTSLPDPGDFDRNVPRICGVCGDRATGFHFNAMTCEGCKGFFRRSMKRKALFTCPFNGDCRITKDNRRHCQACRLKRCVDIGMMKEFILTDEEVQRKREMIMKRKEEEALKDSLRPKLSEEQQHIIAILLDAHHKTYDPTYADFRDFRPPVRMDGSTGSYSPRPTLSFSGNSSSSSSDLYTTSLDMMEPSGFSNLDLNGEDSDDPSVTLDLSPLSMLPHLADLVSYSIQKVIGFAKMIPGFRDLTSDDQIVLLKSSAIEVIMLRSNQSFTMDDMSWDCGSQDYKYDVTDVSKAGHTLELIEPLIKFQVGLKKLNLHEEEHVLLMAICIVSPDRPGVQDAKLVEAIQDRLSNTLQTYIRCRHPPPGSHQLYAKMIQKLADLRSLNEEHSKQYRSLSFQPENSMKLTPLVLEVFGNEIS
Outline: (§1)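 Rat osteosarcoma cells stably transfected with a 24-hydroxylase gene reporter plasmid; luciferase activity read across a dose range. ED50 is the concentration raising luciferase activity by 50%, taken from dose–response curves. Ratio line reports 1α,25-(OH)2D3 ED50 divided by analogue ED50.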

[2] = molecular target: T1, Vitamin D3 receptor (Rattus norvegicus); assay: Ratio of 1alpha,25-dihydroxyvitamin D3 Ki to compound Ki for full length recombinant rat vitamin D receptor by scintillation counting analysis
Outline: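 Competitive binding against radiolabeled 1α,25-(OH)2D3 at 1 nM, with Kd of 0.2 nM used in Ki derivation from dose–response curves. Duplicate runs on two separate occasions. Reported as the average ratio of 1α,25-(OH)2D3 Ki to analogue Ki.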

HL-60 = assay: Ratio of 1alpha,25-dihydroxyvitamin D3 ED50 to compound ED50 for induction of human HL60 promyelocytes differentiation to monocytes after 4 days by NBT reduction assay; type: functional
Outline: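 HL-60 promyelocyte-to-monocyte differentiation scored as percentage of cells reducing nitro blue tetrazolium. Run in duplicate, repeated twice. ED50, the concentration giving 50% maturation, taken from dose–response curves; expressed as the average ratio of 1α,25-(OH)2D3 ED50 to analogue ED50.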

[3] = molecular target: T1, Vitamin D3 receptor (Rattus norvegicus); assay: Induction of VDR transcriptional activity assessed as activation of 24-hydroxylase gene expression in rat ROS 17/2.8 cells after 16 hrs by luciferase reprter assay; type: cell-based; outline: as §1
Rattus norvegicus [4] = assay: Effect on bone calcium mobilization in weanling Sprague-Dawley rat assessed as serum calcium level at 87 pmol/day administered as 4 consecutive daily doses measured 24 hrs after last dose relative to control; type: functional
Outline: (§2)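 Rats switched to a 0.47% Ca diet for 1 week, then 0.02% Ca diet for 2 weeks. Dosing started in the final week on the 0.02% Ca diet: four consecutive intraperitoneal doses about 24 h apart. Blood taken from the severed neck 24 h after the last dose. Serum calcium measured as the index of bone calcium mobilization.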

Rattus norvegicus [5] = assay: Effect on bone calcium mobilization in weanling Sprague-Dawley rat assessed as serum calcium level at 780 pmol/day administered as 4 consecutive daily doses measured 24 hrs after last dose relative to control; type: functional; outline: as §2
Rattus norvegicus [6] = assay: Effect on bone calcium mobilization in weanling Sprague-Dawley rat assessed as serum calcium level at 7020 pmol/day administered as 4 consecutive daily doses measured 24 hrs after last dose relative to control; type: functional; outline: as §2
Rattus norvegicus [7] = assay: Effect on intestinal calcium transport in weanling Sprague-Dawley rat assessed as increase in ratio of serosal to mucosal calcium level at 87 pmol/day administered as 4 consecutive daily doses measured 24 hrs after last dose relative to control; type: functional
Outline: (§3)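 Same rats, on 0.47% Ca diet for 1 week, then 0.02% Ca for 2 weeks. Four intraperitoneal doses about 24 h apart were given during the last week. 24 h after the final dose, the first 10 cm of intestine was taken for calcium transport measurement by the everted gut sac method.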

Rattus norvegicus [8] = assay: Effect on intestinal calcium transport in weanling Sprague-Dawley rat assessed as increase in ratio of serosal to mucosal calcium level at 780 pmol/day administered as 4 consecutive daily doses measured 24 hrs after last dose relative to control; type: functional; outline: as §3
Rattus norvegicus [9] = assay: Effect on intestinal calcium transport in weanling Sprague-Dawley rat assessed as increase in ratio of serosal to mucosal calcium level at 7020 pmol/day administered as 4 consecutive daily doses measured 24 hrs after last dose relative to control; type: functional; outline: as §3
Rattus norvegicus [10] = assay: Effect on bone calcium mobilization in weanling Sprague-Dawley rat assessed as serum calcium level at 2340 pmol/day administered as 4 consecutive daily doses measured 24 hrs after last dose relative to control; type: functional; outline: as §2
Rattus norvegicus [11] = assay: Effect on bone calcium mobilization in weanling Sprague-Dawley rat assessed as serum calcium level at 32 pmol/day administered as 4 consecutive daily doses measured 24 hrs after last dose relative to control; type: functional; outline: as §2
Rattus norvegicus [12] = assay: Effect on intestinal calcium transport in weanling Sprague-Dawley rat assessed as increase in ratio of serosal to mucosal calcium level at 32 pmol/day administered as 4 consecutive daily doses measured 24 hrs after last dose relative to control; type: functional; outline: as §3
Rattus norvegicus [13] = assay: Effect on intestinal calcium transport in weanling Sprague-Dawley rat assessed as increase in ratio of serosal to mucosal calcium level at 2340 pmol/day administered as 4 consecutive daily doses measured 24 hrs after last dose relative to control; type: functional; outline: as §3
Rattus norvegicus [14] = assay: Effect on bone calcium mobilization in weanling Sprague-Dawley rat assessed as serum calcium level at 260 pmol/day administered as 4 consecutive daily doses measured 24 hrs after last dose relative to control; type: functional; outline: as §2
Rattus norvegicus [15] = assay: Effect on bone calcium mobilization in weanling Sprague-Dawley rat assessed as serum calcium level at 16 pmol/day administered as 4 consecutive daily doses measured 24 hrs after last dose relative to control; type: functional; outline: as §2
Rattus norvegicus [16] = assay: Effect on intestinal calcium transport in weanling Sprague-Dawley rat assessed as increase in ratio of serosal to mucosal calcium level at 16 pmol/day administered as 4 consecutive daily doses measured 24 hrs after last dose relative to control; type: functional; outline: as §3
Rattus norvegicus [17] = assay: Effect on intestinal calcium transport in weanling Sprague-Dawley rat assessed as increase in ratio of serosal to mucosal calcium level at 260 pmol/day administered as 4 consecutive daily doses measured 24 hrs after last dose relative to control; type: functional; outline: as §3

SMILES	Ratio ED50 [1]	Ratio Ki [2]	Ratio ED50 (HL-60)	Activity [3]	Activity (Rattus norvegicus [4]) [mg/dL]	Activity (Rattus norvegicus [5]) [mg/dL]	Activity (Rattus norvegicus [6]) [mg/dL]	Ratio (Rattus norvegicus [7])	Ratio (Rattus norvegicus [8])	Ratio (Rattus norvegicus [9])	Activity (Rattus norvegicus [10]) [mg/dL]	Activity (Rattus norvegicus [11]) [mg/dL]	Ratio (Rattus norvegicus [12])	Ratio (Rattus norvegicus [13])	Activity (Rattus norvegicus [14]) [mg/dL]	Activity (Rattus norvegicus [15]) [mg/dL]	Ratio (Rattus norvegicus [16])	Ratio (Rattus norvegicus [17])
C=C1[C@H](O)CC(=C/C=C2\CCC[C@]3(C)[C@@H]([C@@H](C)CCCC(C)(C)O)CC[C@@H]23)C[C@H]1O [DP001]	29	1	25	–	–	–	–	–	–	–	–	–	–	–	–	–	–	–
C=C1/C(=C\C=C2/CCC[C@]3(C)[C@@H]([C@H](C)CCCC(C)C)CC[C@@H]23)C[C@@H](O)C(=C)[C@@H]1O	0.07	0.01	0.07	Dose-dependent effect	0.9	3.8	6	4.6	5.8	6	–	–	–	–	–	–	–	–
C=C1/C(=C\C=C2/CCC[C@]3(C)[C@@H]([C@H](C)CCCC(C)(C)O)CC[C@@H]23)C[C@@H](O)C[C@@H]1O [CALCITRIOL]	–	–	–	Active	0.3	2.1	–	3.1	1.9	–	–	–	–	–	–	–	–	–
C=C1/C(=C/C=C2\CCC[C@]3(C)[C@@H]([C@H](C)CCCC(C)(C)O)CC[C@@H]23)C[C@@H](O)C(=C)[C@@H]1O	1	2.5	0.4	–	0.5	1.3	2.2	2.1	1.2	3.2	2.2	0.3	2.3	3	–	–	–	–
C=C1/C(=C\C=C2/CCC[C@]3(C)[C@@H]([C@@H](C)CCCC(C)(C)O)CC[C@@H]23)C[C@@H](O)C(=C)[C@@H]1O	10	1.1	29	Active	2.8	5.9	6	5.4	9.3	7.3	–	1.1	5	–	3.4	0.7	3	5
C=C1/C(=C\C=C2/CCC[C@]3(C)[C@@H]([C@H](C)CCCC(C)(C)O)CC[C@@H]23)C[C@@H](O)C(=C)[C@@H]1O	1	1.4	0.7	–	2.2	5	7.3	5.1	5.2	9.2	–	1.4	2.4	–	–	–	–	–
C=C1/C(=C/C=C2\CCC[C@]3(C)[C@@H]([C@@H](C)CCCC(C)(C)O)CC[C@@H]23)C[C@@H](O)C(=C)[C@@H]1O	5	1.1	20	Active	0.6	4	–	2.9	4.5	–	–	0	0.9	–	1.2	–	–	2.6
C=C1/C(=C\C=C2/CCC[C@]3(C)[C@@H]([C@@H](C)CCCC(C)C)CC[C@@H]23)C[C@@H](O)C(=C)[C@@H]1O	0.07	0.01	0.7	Dose-dependent effect	0.4	3.3	4.8	–	–	–	–	–	–	–	–	–	–	–

Reference: ChEMBL document CHEMBL3745687, “Synthesis and Biological Activity of 2-Methylene Analogues of Calcitriol and Related Compounds” (2015)
